Measurements from different studies.
CDK8 with cyclin C: Cyclin-dependent kinase 8, with cyclin C (CDK8, Homo sapiens, UniProt P49336)
CDK8: Cyclin-dependent kinase 8 (CDK8, Homo sapiens, UniProt P49336)

| SMILES | target | read-out | mode | method | tested at | endpoint | result |
| --- | --- | --- | --- | --- | --- | --- | --- |
| CN1CCN(C(=O)c2ccc3cc(CCNc4ccnc5ccc(C#N)cc45)ccc3c2)CC1 | CDK8 with cyclin C | binding | – | TR-FRET | – | kon | 878000 M⁻¹ s⁻¹ |
| CC1(C)NC(=O)c2[nH]c3c(Cl)c(Cl)ccc3c2C1C#N (stereo not shown) | CDK8 | thermal stability | – | DSF | 10 µM | ΔTm | 0.5 °C |
| CCC(=O)N[C@H]1CC[C@@H](C(=O)N(C)c2ccc(-c3nc4ccccc4o3)cc2)C1 | CDK8 | cell-free assay | – | competition with immobilised ligand | 1 µM | remaining binding | 100% |
| CC(C)(C)c1nc2c(s1)c1nc(N)ncc1c1ccc(NS(=O)(=O)c3c(F)cccc3F)c(F)c12 | CDK8 with cyclin C | enzyme activity | inhibitor | radiometric | 1 µM | remaining activity | 100% |
| O=C(Nc1cnn(-c2csc(C(=O)NC3COC3)c2)c1)Nc1ccccc1Cl | CDK8 with cyclin C | enzyme activity | inhibitor | – | 5 µM | remaining activity | 101% |
| CN1CCC2(CC1)NC(=O)c1c(c3ccc(Cl)c(Cl)c3n1C)C2C#N (racemic) | CDK8 | thermal stability | – | DSF | 10 µM | ΔTm | 1.8 °C |
| O=C(O)[C@H]1[C@H](Cn2nnc3ccccc3c2=O)CC[C@@H]1C(=O)c1ccc(OCCC2CCOCC2)cc1 | CDK8 | cell-free assay | – | competition with immobilised ligand | 1 µM | remaining binding | 100% |
| Cn1c2c(Cl)c(Cl)ccc2c2cn[nH]c(=O)c21 | CDK8 | thermal stability | – | DSF | 10 µM | ΔTm | 1 °C |
| CC(C)CC(=O)N1CCc2nc(-c3ccc(Br)cc3)nc(N(C)Cc3ccccc3)c2C1 | CDK8 | cell-free assay | – | competition with immobilised ligand | 0.1 µM | remaining binding | 82% |
| CCOc1cc(-c2nncn2C)ccc1Nc1ncc2cc(C)nc(NCC(C)(C)C)c2n1 | CDK8 with cyclin C | cell-free assay | – | TR-FRET | 1 µM | inhibition | ≤ 15% |
| C[C@H](c1ccnc(Nc2nc3ccc(-c4cc(N(C)C)ncn4)cc3[nH]2)c1)N1CCN(C(=O)CC(F)(F)F)CC1 | CDK8 | cell-free assay | – | competition with immobilised ligand | 0.1 µM | remaining binding | 96% |
| Cc1sc(C(=O)NC2COC2)cc1-n1cc(NC(=O)Nc2c(F)cccc2Cl)cn1 | CDK8 with cyclin C | enzyme activity | inhibitor | – | 10 µM | remaining activity | 92.7% |
| Cn1c2c(Cl)c(Cl)ccc2c2cc(N)[nH]c(=O)c21 | CDK8 | thermal stability | – | DSF | 10 µM | ΔTm | 0.7 °C |
